Experimental data of several laboratories.
Protocols differ between the studies behind these lines.
Read-out: cell growth or viability

Compound	cell line	technique	concentration	time	endpoint	result
COc1ccc(-c2ccc(-c3ccc(C(=N)N)nc3)s2)cc1Cl	LOX IMVI	SRB	–	–	GI50	1.87 µM
COC(=O)c1cccc(-c2cccc(Nc3nccc(NC4CCCCC4)n3)c2)c1	MV4-11	ATP luminescence	–	72 h	EC50	7.59 µM
CC(C)(CO)Cn1nc(-c2ccc3nc(OCC(F)(F)F)ccc3c2)c2c(N)ncnc21	CRL8155	–	–	–	GI50	> 10 µM
CC(C)Nc1ccnc(Nc2cccc(-c3ccncc3)c2)n1	MV4-11	ATP luminescence	–	72 h	EC50	> 15 µM
Cn1nnc2c(C(N)=O)ncn2c1=O	SGC-7901	–	–	–	EC50	> 1000 µM
C[C@H](Nc1ccnc(Nc2cccc(-c3cccnc3)c2)n1)C(=O)O	MV4-11	ATP luminescence	–	72 h	EC50	> 8 µM
CC(C)c1ccccc1S(=O)(=O)c1cc(N)c2ncccc2c1[N+](=O)[O-]	HN-6	–	–	72 h	IC50	> 20 µM
CCOC(=O)c1c(C)ncn1CC(c1cn(C)c2ccc([N+](=O)[O-])cc12)c1cn(C)c2ccc([N+](=O)[O-])cc12	human Fibroblast	MTS	20 µM	24 h	inhibition	21.1%
COc1ccc(-c2ccc(-c3ccc(C(=N)N)nc3)s2)cc1	MDA-MB-468	SRB	–	–	GI50	1.63 µM
COC(=O)c1c(C)ncn1CC(c1cn(C)c2ccccc12)c1cn(C)c2ccccc12	human Fibroblast	MTS	20 µM	24 h	inhibition	5.1%
CC[C@H](C)Nc1ccnc(Nc2cccc(-c3cccnc3)c2)n1	MV4-11	ATP luminescence	–	72 h	EC50	0.065 µM
CC(C)=CCC[C@](C)(O)[C@H]1CC[C@]2(C)[C@@H]1[C@H](O)C[C@@H]1[C@@]3(C)CC[C@H](O[C@@H]4O[C@H](CO)[C@@H](O)[C@H](O)[C@H]4O[C@@H]4O[C@H](CO)[C@@H](O)[C@H](O)[C@H]4O)C(C)(C)[C@@H]3CC[C@]12C	BEAS-2B	MTT	–	72 h	IC20	> 100 µM
CCCCCCCCCCCCCCCCOP(=O)([O-])OCC[N+](C)(C)C	human Fibroblast	MTS	20 µM	24 h	inhibition	46.2%
N#Cc1ccc(COC[C@H]2O[C@@H](n3c(NCc4ccc(Cl)c(Cl)c4)nc4c(N)ncnc43)[C@H](O)[C@@H]2O)cc1	HN-6	–	–	72 h	IC50	4.86 µM
Fc1ccc(Nc2nccc(NC3CCCCC3)n2)cc1	MV4-11	ATP luminescence	–	72 h	EC50	> 3 µM
COC(C)(C)CCC[C@](C)(O)[C@H]1CC[C@]2(C)[C@@H]1[C@H](O)C[C@@H]1[C@@]3(C)CC[C@H](O)C(C)(C)[C@@H]3CC[C@]12C	BEAS-2B	MTT	–	72 h	IC20	4.46 µM
COC(=O)c1cccc(-c2cccc(Nc3nccc(NC(C)C)n3)c2)c1	MV4-11	ATP luminescence	–	72 h	EC50	4.89 µM
CC(C)(CO)Cn1nc(-c2ccc3nc(OC4CC4)ccc3c2)c2c(N)ncnc21	CRL8155	–	–	–	GI50	> 10 µM
